Measured values as given in ChEMBL document CHEMBL2203173 (J Med Chem, 2012).

What was measured:
[1] = tested on: Mus musculus; assay: Toxicity in BALB/c nu/nu mouse xenografted with human DMS53 cells assessed as change in lungs histology at 6 mg/kg, iv administered for 5 days a week measured after 21 days by hematoxylin and eosin staining method; format: organism-based, DMS-53; set-up: dose 6 mg/kg, route intravenous; conditions: in vivo, 504 h
How it was run: (§1)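 DMS-53 xenografts in nude mice; dosing started at 100 mm3 tumor volume. Agents given iv via tail vein, 5 days/week for 21 days, vehicle 30% propylene glycol/saline, vehicle-treated controls. Mice sacrificed day 21. Body and organ weights and hematological indices recorded. Spleen, kidney, liver, heart, lungs and brain were stained with H&E, Perls' and Gomori Trichrome and read by an independent veterinary pathologist.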

[2] = tested on: Mus musculus; assay: Toxicity in BALB/c nu/nu mouse xenografted with human DMS53 cells assessed as change in brain histology at 3 mg/kg, iv administered for 5 days a week measured after 21 days by hematoxylin and eosin staining method; format: organism-based, DMS-53; set-up: dose 3 mg/kg, route intravenous; conditions: in vivo, 504 h; how it was run: as §1
[3] = tested on: Mus musculus; assay: Toxicity in BALB/c nu/nu mouse xenografted with human DMS53 cells assessed as vacuolation at 6 mg/kg, iv administered for 5 days a week measured after 21 days by hematoxylin and eosin staining method; format: organism-based, DMS-53; set-up: dose 6 mg/kg, route intravenous; conditions: in vivo, 504 h
How it was run: (§2)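 Nude mice with DMS-53 xenografts dosed by tail-vein iv injection in 30% propylene glycol/saline, starting at 100 mm3 tumour volume, 5 days/week for 21 days. Spleen, kidney, liver, heart, lungs and brain were stained with H&E, Perls' (Fe loading) and Gomori Trichrome (fibrosis) by standard methods, and an independent veterinary pathologist examined them.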

[4] = tested on: Mus musculus; assay: Toxicity in BALB/c nu/nu mouse xenografted with human DMS53 cells assessed as change in hematopoetic cells in splenic red pulp at 6 mg/kg, iv administered for 5 days a week measured after 21 days by hematoxylin and eosin staining method; format: organism-based, DMS-53; set-up: dose 6 mg/kg, route intravenous; conditions: in vivo, 504 h; how it was run: as §1
[5] = tested on: Mus musculus; assay: Toxicity in BALB/c nu/nu mouse xenografted with human DMS53 cells assessed as change in platelet count at 3 mg/kg, iv administered for 5 days a week measured after 21 days; format: organism-based, DMS-53; set-up: dose 3 mg/kg, route intravenous; conditions: in vivo, 504 h
How it was run: (§3)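 Nude mice carrying DMS-53 xenografts (treatment from 100 mm3) received iv tail-vein doses in 30% propylene glycol/saline, 5 days/week for 21 days. Hematological indices (RBC, hemoglobin, hematocrit, reticulocytes, WBC, platelets) were then compared with vehicle controls.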

[6] = tested on: Mus musculus; assay: Toxicity in BALB/c nu/nu mouse xenografted with human DMS53 cells assessed as change in lung weight at 10 mg/kg, po administered for 3 times a week measured after 20 days; format: organism-based, DMS-53; set-up: dose 10 mg/kg, route oral; conditions: in vivo, 480 h
How it was run: (§4)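 Nude mice bearing DMS-53 xenografts gavaged 3 times/week for 20 days, vehicle 30% propylene glycol/saline, vehicle controls, n = 6-11 mice/condition. Sacrifice on day 20. Organ weights and hematological indices recorded. Spleen, kidney, liver, heart, lungs and brain examined histologically, hearts stained with Gomori Trichrome for fibrosis.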

[7] = tested on: Mus musculus; assay: Toxicity in BALB/c nu/nu mouse xenografted with human DMS53 cells assessed as change in heart weight at 7.5 mg/kg, po administered for 3 times a week measured after 20 days; format: organism-based, DMS-53; set-up: dose 7.5 mg/kg, route oral; conditions: in vivo, 480 h; how it was run: as §4
[8] = tested on: Mus musculus; assay: Toxicity in BALB/c nu/nu mouse xenografted with human DMS53 cells assessed as body weight change at 20 mg/kg, po administered for 3 times a week measured after 20 days; format: organism-based, DMS-53; set-up: dose 20 mg/kg, route oral; conditions: in vivo, 480 h
How it was run: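 DMS-53 xenograft nude mice dosed by oral gavage 3 times/week in 30% propylene glycol/saline, with vehicle controls. Average body weight recorded during 20 days of treatment. n = 6–11 mice/condition, mean ± SD.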

[9] = tested on: Mus musculus; assay: Toxicity in BALB/c nu/nu mouse xenografted with human DMS53 cells assessed as change in kidney histology at 7.5 mg/kg, po administered for 3 times a week measured after 20 days; format: organism-based, DMS-53; set-up: dose 7.5 mg/kg, route oral; conditions: in vivo, 480 h; how it was run: as §4
[10] = tested on: Mus musculus; assay: Toxicity in BALB/c nu/nu mouse xenografted with human DMS53 cells assessed as change in reticulocyte count at 4 mg/kg, iv administered for 5 days a week measured after 21 days; format: organism-based, DMS-53; set-up: dose 4 mg/kg, route intravenous; conditions: in vivo, 504 h; how it was run: as §3
[11] = tested on: Mus musculus; assay: Toxicity in BALB/c nu/nu mouse xenografted with human DMS53 cells assessed as change in organ weight at 4 mg/kg, iv administered for 5 days a week measured after 21 days; format: organism-based, DMS-53; set-up: dose 4 mg/kg, route intravenous; conditions: in vivo, 504 h
How it was run: (§5)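 DMS-53 xenograft-bearing nude mice, treatment started at 100 mm3 tumour volume: iv tail-vein dosing in 30% propylene glycol/saline, 5 days/week for 21 days. Organs were weighed at sacrifice and compared with vehicle-control mice.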

[12] = tested on: Mus musculus; assay: Toxicity in BALB/c nu/nu mouse xenografted with human DMS53 cells assessed as change in body weight at 8 mg/kg, iv administered for 5 days a week measured after 21 days; format: organism-based, DMS-53; set-up: dose 8 mg/kg, route intravenous; conditions: in vivo, 504 h; how it was run: as §1
[13] = tested on: Mus musculus; assay: Toxicity in BALB/c nu/nu mouse xenografted with human DMS53 cells assessed as hepatocellular necrosis at 4 mg/kg, iv administered for 5 days a week measured after 21 days by hematoxylin and eosin staining method; format: organism-based, DMS-53; set-up: dose 4 mg/kg, route intravenous; conditions: in vivo, 504 h; how it was run: as §2
[14] = tested on: Mus musculus; assay: Toxicity in BALB/c nu/nu mouse xenografted with human DMS53 cells assessed as change in platelet count at 8 mg/kg, iv administered for 5 days a week measured after 21 days; format: organism-based, DMS-53; set-up: dose 8 mg/kg, route intravenous; conditions: in vivo, 504 h; how it was run: as §3
[15] = tested on: Mus musculus; assay: Toxicity in BALB/c nu/nu mouse xenografted with human DMS53 cells assessed as hepatocellular fibrosis at 4 mg/kg, iv administered for 5 days a week measured after 21 days by hematoxylin and eosin staining method; format: organism-based, DMS-53; set-up: dose 4 mg/kg, route intravenous; conditions: in vivo, 504 h; how it was run: as §2
[16] = tested on: Mus musculus; assay: Toxicity in BALB/c nu/nu mouse xenografted with human DMS53 cells assessed as change in RBC count at 4 mg/kg, iv administered for 5 days a week measured after 21 days; format: organism-based, DMS-53; set-up: dose 4 mg/kg, route intravenous; conditions: in vivo, 504 h
[17] = tested on: Mus musculus; assay: Cardiotoxicity in BALB/c nu/nu mouse xenografted with human DMS53 cells at 4 mg/kg, iv administered for 5 days a week measured after 21 days; format: toxicity, organism-based, DMS-53; set-up: dose 4 mg/kg, route intravenous; conditions: in vivo, 504 h
How it was run: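 DMS-53 xenograft nude mice given agents iv by tail vein 5 days/week in 30% propylene glycol/saline for 21 days. At sacrifice, heart sections were stained with Gomori Trichrome to detect fibrosis. Spleen, kidney, liver, heart, lungs and brain were also stained with H&E and Perls' and examined by an independent veterinary pathologist.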

[18] = tested on: Mus musculus; assay: Toxicity in BALB/c nu/nu mouse xenografted with human DMS53 cells assessed as change in organ weight at 8 mg/kg, iv administered for 5 days a week measured after 21 days; format: organism-based, DMS-53; set-up: dose 8 mg/kg, route intravenous; conditions: in vivo, 504 h; how it was run: as §5
[19] = tested on: Mus musculus; assay: Toxicity in BALB/c nu/nu mouse xenografted with human DMS53 cells assessed as change in brain histology at 4 mg/kg, iv administered for 5 days a week measured after 21 days by hematoxylin and eosin staining method; format: organism-based, DMS-53; set-up: dose 4 mg/kg, route intravenous; conditions: in vivo, 504 h; how it was run: as §1
[20] = tested on: Mus musculus; assay: Toxicity in BALB/c nu/nu mouse xenografted with human DMS53 cells assessed as change in hemoglobin level at 20 mg/kg, po administered for 3 times a week measured after 20 days; format: organism-based, DMS-53; set-up: dose 20 mg/kg, route oral; conditions: in vivo, 480 h; how it was run: as §4
[21] = tested on: Mus musculus; assay: Toxicity in BALB/c nu/nu mouse xenografted with human DMS53 cells assessed as change in RBC count at 20 mg/kg, po administered for 3 times a week measured after 20 days; format: organism-based, DMS-53; set-up: dose 20 mg/kg, route oral; conditions: in vivo, 480 h
[22] = tested on: Mus musculus; assay: Toxicity in BALB/c nu/nu mouse xenografted with human DMS53 cells assessed as change in spleen weight at 20 mg/kg, po administered for 3 times a week measured after 20 days; format: organism-based, DMS-53; set-up: dose 20 mg/kg, route oral; conditions: in vivo, 480 h
How it was run: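 DMS-53 xenograft nude mice were gavaged 3 times/week in 30% propylene glycol/saline vehicle for 20 days and then sacrificed. Organ weights and histology of spleen, kidney, liver, heart, lungs and brain were compared with vehicle controls. n = 6-11 mice/condition.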

[23] = tested on: Mus musculus; assay: Toxicity in BALB/c nu/nu mouse xenografted with human DMS53 cells assessed as change in platelet count at 4 mg/kg, iv administered for 5 days a week measured after 21 days; format: organism-based, DMS-53; set-up: dose 4 mg/kg, route intravenous; conditions: in vivo, 504 h; how it was run: as §3

With `CCN(C)C(=S)NN=C(c1ccccn1)c1ccccn1.Cl` the Activity [1] was “Non-toxic”, the Activity [2] was “Non-toxic” and the Activity [3] was “Toxic”. For the same compound, the Activity [4] was “Non-toxic”, the Activity [5] was “Toxic” and the Activity [6] was “Toxic”. The Activity [7] was “Non-toxic”, the Activity [8] was “Non-toxic” and the Activity [9] was “Non-toxic”.

In the case of `CN(C(=S)NN=C(c1ccccn1)c1ccccn1)C1CCCCC1.Cl`, the Activity [10] is reported as “Non-toxic”, the Activity [11] is reported as “Non-toxic” and the Activity [12] is reported as “Non-toxic”. For the same compound, the Activity [13] was “Non-toxic”, the Activity [14] was “Non-toxic” and the Activity [15] was “Non-toxic”. The Activity [16] was “Non-toxic”, the Activity [17] was “Non-toxic” and the Activity [18] was “Toxic”. For the same compound, the Activity [19] was “Non-toxic”, the Activity [20] was “Non-toxic” and the Activity [21] was “Non-toxic”. The Activity [22] was “Non-toxic”, the Activity [23] was “Toxic” and the Activity [9] was “Non-toxic”.
